Source: ChEMBL document CHEMBL4184152, “Thioether-stapled macrocyclic inhibitors of the EH domain of EHD1” (Bioorg Med Chem, 2018)
Calls of active or inactive are those of the source. The calls are words filed in the database; no cut-off is given here. Where a SMILES comes first, the peptide text is derived from it.

Legend:
[1] = target: T1, EH domain-containing protein 1 (Homo sapiens) (UniProt Q9H4M9); experiment: Inhibition of EHD1-EH in human HeLa cells assessed as reduction in internalized transferrin-488 recycling at 50 uM measured after 60 mins by pulse-chase method; type: cell-based
T1 sequence (whole entry): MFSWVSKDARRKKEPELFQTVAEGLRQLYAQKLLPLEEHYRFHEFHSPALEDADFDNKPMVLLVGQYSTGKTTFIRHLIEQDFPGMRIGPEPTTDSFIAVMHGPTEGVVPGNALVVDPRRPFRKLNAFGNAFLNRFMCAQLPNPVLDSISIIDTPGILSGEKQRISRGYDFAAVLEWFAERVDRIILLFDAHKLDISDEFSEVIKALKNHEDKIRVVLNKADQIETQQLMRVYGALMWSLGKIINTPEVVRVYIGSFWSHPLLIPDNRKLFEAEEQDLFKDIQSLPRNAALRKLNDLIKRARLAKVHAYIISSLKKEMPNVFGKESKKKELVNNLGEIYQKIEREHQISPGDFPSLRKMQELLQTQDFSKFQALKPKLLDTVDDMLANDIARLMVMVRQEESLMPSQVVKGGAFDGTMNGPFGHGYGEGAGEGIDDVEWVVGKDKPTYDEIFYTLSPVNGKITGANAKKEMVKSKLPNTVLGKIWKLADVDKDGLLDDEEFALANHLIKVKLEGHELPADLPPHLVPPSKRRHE
Outline: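 HeLa cells were grown in DMEM/10% FBS to 80% confluence, then starved 30 min in DMEM with 0.5% BSA. Cells got a 60-min pulse with Tf-488 (25 µg/mL), with inhibitor present. A 30-min chase followed with 2 mg/mL unlabeled transferrin plus inhibitor, 0.2% DMSO final. Cells were washed in cold PBS, trypsinized and fixed. Flow cytometry counted 10,000 live cells; 50 µM primaquine was the positive control.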

[2] = target: T2, EH domain-containing protein 1 (Homo sapiens, UniProt Q9H4M9); experiment: Binding affinity to GST-fused EHD1 EH domain (unknown origin) expressed in Escherichia coli BL21 cells measured after 1 hr in presence of 150 mM NaCl by fluorescence polarization assay
T2 sequence (Q9H4M9 whole entry): T1 sequence (whole entry)
Outline: (§1)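 NaCl was 15 mM or 150 mM. Polarization was read 1 h after probe addition and re-read later to confirm equilibrium. Kd came from curve fits; technical triplicates, three independent experiments.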

Homo sapiens = species on record: Homo sapiens; experiment: Selectivity ratio of IC50 for GST-fused Eps15 EH2 domain (unknown origin) expressed in Escherichia coli BL21 cells to IC50 for GST-fused EHD1 EH domain (unknown origin)
[3] = target: T3, Epidermal growth factor receptor substrate 15 (Homo sapiens, UniProt P42566); experiment: Binding affinity to GST-fused Eps15 EH2 domain (unknown origin) expressed in Escherichia coli BL21 cells under high salt condition by fluorescence polarization assay
T3 sequence (P42566 whole entry): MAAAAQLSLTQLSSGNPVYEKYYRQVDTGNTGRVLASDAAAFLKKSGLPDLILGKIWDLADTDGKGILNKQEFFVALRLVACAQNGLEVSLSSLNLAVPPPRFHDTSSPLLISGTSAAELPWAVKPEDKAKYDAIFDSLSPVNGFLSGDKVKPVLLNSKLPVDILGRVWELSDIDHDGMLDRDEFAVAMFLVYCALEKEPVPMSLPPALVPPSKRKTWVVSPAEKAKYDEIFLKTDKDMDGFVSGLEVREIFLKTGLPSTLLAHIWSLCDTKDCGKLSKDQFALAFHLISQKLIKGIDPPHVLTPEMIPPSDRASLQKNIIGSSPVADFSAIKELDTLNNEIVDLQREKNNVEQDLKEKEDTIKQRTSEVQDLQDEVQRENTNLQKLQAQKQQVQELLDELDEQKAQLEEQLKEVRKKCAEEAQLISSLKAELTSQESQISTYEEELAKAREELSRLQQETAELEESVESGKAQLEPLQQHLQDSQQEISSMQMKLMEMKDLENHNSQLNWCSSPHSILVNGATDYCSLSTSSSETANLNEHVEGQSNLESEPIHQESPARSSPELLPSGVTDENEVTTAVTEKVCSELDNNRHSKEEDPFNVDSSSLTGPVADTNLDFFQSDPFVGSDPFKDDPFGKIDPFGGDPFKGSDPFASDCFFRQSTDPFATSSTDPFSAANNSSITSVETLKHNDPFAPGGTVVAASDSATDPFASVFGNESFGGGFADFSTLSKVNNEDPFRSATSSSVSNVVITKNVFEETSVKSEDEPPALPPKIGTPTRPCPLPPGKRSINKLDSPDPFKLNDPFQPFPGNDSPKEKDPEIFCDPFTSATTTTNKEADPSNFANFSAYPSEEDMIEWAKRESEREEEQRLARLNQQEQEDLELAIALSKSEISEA
Outline: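 Eps15-EH2 protein concentration was set by A280 using an extinction coefficient of 13980 M-1cm-1. Binding of fluorescein-labeled peptides to Eps15-EH2 was measured in an FP direct binding format with varying protein concentration.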

[4] = target: T2, EH domain-containing protein 1; experiment: Binding affinity to GST-fused EHD1 EH domain (unknown origin) expressed in Escherichia coli BL21 cells measured after 1 hr in presence of 15 mM NaCl by fluorescence polarization assay; outline: as §1

SMILES	inhibition [1]	Kd [2]	Ratio IC50 (Homo sapiens)	IC50 [3]	Kd [4]
COc1cc(NC(C)CCCN)c2ncccc2c1 (configuration not stated)	Active				
CC(=O)N(CCCC[C@@H]1NC(=O)CNC(=O)[C@H](CCC(=O)O)NC(=O)[C@H](CCC(=O)O)NC(=O)[C@H](Cc2ccccc2)NC(=O)[C@@H]2CCCN2C(=O)[C@H](CC(N)=O)NC(=O)[C@H](Cc2ccc(O)cc2)NC1=O)C(=O)c1ccccc1-c1c2ccc(=O)cc-2oc2cc(O)ccc12 (HELM PEPTIDE1{E.E.G.[CC(=O)N(CCCC[C@H](N[*:1])C(=O)[*:2])C(=O)c1ccccc1-c1c2ccc(=O)cc-2oc2cc(O)ccc12].Y.N.P.F}$PEPTIDE1,PEPTIDE1,1:R1-8:R2$$$V2.0)		15.1 µM	15	> 100 µM	3 µM
NC(=O)C[C@@H]1NC(=O)[C@H](Cc2ccc(O)cc2)NC(=O)CNC(=O)CNC(=O)[C@H](CCC(=O)O)NC(=O)[C@H](CCC(=O)O)NC(=O)[C@H](Cc2ccccc2)NC(=O)[C@@H]2CCCN2C1=O (HELM PEPTIDE1{Y.N.P.F.E.E.G.G}$PEPTIDE1,PEPTIDE1,1:R1-8:R2$$$V2.0)	inactive				
C#CCCC(=O)N[C@H]1CSCc2ccc(cc2)CSCCNC(=O)[C@H](CCC(=O)O)NC(=O)[C@H](CCC(=O)O)NC(=O)[C@H](Cc2ccccc2)NC(=O)[C@@H]2CCCN2C(=O)[C@H](CC(N)=O)NC(=O)[C@H](Cc2ccc(O)cc2)NC1=O (HELM PEPTIDE1{[C#CCCC(=O)[*:2]].C.Y.N.P.F.E.E}|CHEM1{[c1cc(C[*:1])ccc1CSCCN[*:2]]}$PEPTIDE1,CHEM1,2:R3-1:R1|PEPTIDE1,CHEM1,8:R2-1:R2$$$V2.0)	inactive				
